Experiments:
[1] = test system: HCC827; assay: Antiproliferative activity against human HCC827 cells assessed as reduction in cell viability measured after 72 hrs by flow cytometry analysis; type: functional, cell-based; conditions: HCC827, 72 h
How it was run: (§1)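 Cells in RPMI 1640 with 10% FBS and penicillin/streptomycin/amphotericin B, seeded at 2.5–3 × 10⁴ per well. Grown adherent in fresh medium for 24 h, then exposed to a range of compound concentrations for 72 h. Living cell numbers counted by flow cytometry; IC50 calculated. Mean ± SD from three experiments.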

[2] = test system: HEL; assay: Antiproliferative activity against human HEL cells assessed as reduction in cell viability measured after 72 hrs by flow cytometry analysis; type: functional, cell-based; how it was run: as §1
[3] = test system: SH-SY5Y; assay: Antiproliferative activity against human SH-SY5Y assessed as reduction in cell viability measured after 72 hrs by flow cytometry analysis; type: functional, cell-based; how it was run: as §1
[4] = Antiproliferative activity against human LM3 cells assessed as reduction in cell viability measured after 72 hrs by flow cytometry analysis; type: functional, cell-based; conditions: GILM3, 72 h; how it was run: as §1
[5] = Inhibition of PI3K in human HCC827 cells assessed as decrease in phosphorylation incubated for 24 hrs by cell PI3 kinase activity photometric assay; type: cell-based; conditions: HCC827, 24 h
How it was run: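 Human NSCLC HCC827 cells grown in RPMI 1640 with 10% FBS and antibiotics-antimycotics, exposed to a range of concentrations for 24 h. Cells washed with Reagent A, lysed with Reagent B, protein measured by Bradford, then 100 μg lysate protein per group used in a cell PI3K assay kit for kinase activity. IC50 given as mean ± SD of three separate experiments.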

[6] = test system: L02; assay: Antiproliferative activity against human HL7702 cells assessed as reduction in cell viability measured after 72 hrs by flow cytometry analysis; type: functional, cell-based; conditions: L02, 72 h; how it was run: as §1

Q: With CCC(=O)Nc1ccc(-c2ccc3ncn(Cc4ccc(C)cc4)c(=O)c3c2)cn1 as the molecule, how does the IC50 [1] read?
A: The IC50 was greater than 40 µM.

Q: What about the IC50 [2] of the same molecule?
A: Its IC50 is greater than 40 µM.

Q: What about the IC50 [3] of the same molecule?
A: The IC50 was greater than 40 µM.

Q: And the IC50 [4]?
A: Its IC50 is greater than 40 µM.

Q: Which IC50 [1] does the source give for CCC(=O)Nc1ccc(-c2ccc3ncn(CC(=O)N4CCOCC4)c(=O)c3c2)cn1 here?
A: Its IC50 is greater than 40 µM.

Q: What about the IC50 [2] of the same molecule?
A: Its IC50 is greater than 40 µM.

Q: And the IC50 [3]?
A: Its IC50 is greater than 40 µM.

Q: And the IC50 [4]?
A: The IC50 was greater than 40 µM.

Q: What does the source list for CCC(=O)Nc1ccc(-c2ccc3ncn(CCN4CCOCC4)c(=O)c3c2)cn1?
A: IC50 [1]: > 40 µM; IC50 [2]: > 40 µM; IC50 [3]: > 40 µM; IC50 [4]: > 40 µM

Q: With COC[C@H]1OC(=O)c2coc3c2[C@@]1(C)C1=C(C3=O)[C@@H]2CCC(=O)[C@@]2(C)C[C@H]1OC(C)=O [WORTMANNIN] as the molecule, how does the IC50 [5] read?
A: The IC50 was 18 nM.

Q: Which IC50 [1] does the source give for CCCCC(=O)Nc1ccc(-c2ccc3ncn(Cc4ccc5c(c4)OCO5)c(=O)c3c2)cn1 here?
A: The IC50 was greater than 40 µM.

Q: And the IC50 [2]?
A: Its IC50 is greater than 40 µM.

Q: What about the IC50 [3] of the same molecule?
A: Its IC50 is greater than 40 µM.

Q: What about the IC50 [4] of the same molecule?
A: The IC50 was greater than 40 µM.

Q: Which results are given for CC(C)(C)C(=O)Nc1ccc(-c2ccc3ncn(Cc4ccccc4)c(=O)c3c2)cn1?
A: IC50 [1]: > 40 µM; IC50 [2]: > 40 µM; IC50 [3]: > 40 µM; IC50 [4]: > 40 µM

Q: For CC(C)(C)C(=O)Nc1ccc(-c2ccc3ncn(Cc4ccc5c(c4)OCO5)c(=O)c3c2)cn1, which IC50 [1] is on record?
A: The IC50 was greater than 40 µM.

Q: What about the IC50 [2] of the same molecule?
A: The IC50 was greater than 40 µM.

Q: And the IC50 [3]?
A: Its IC50 is greater than 40 µM.

Q: And the IC50 [4]?
A: Its IC50 is greater than 40 µM.

Q: What does the source list for CCCCn1cnc2ccc(-c3ccc(NC(=O)CC)nc3)cc2c1=O?
A: IC50 [6]: 10.9 µM; IC50 [1]: 1.2 µM; IC50 [2]: 2.83 µM; IC50 [3]: 3.72 µM; IC50 [4]: 2.49 µM

Q: With Cn1c(=O)n(-c2ccc(C(C)(C)C#N)cc2)c2c3cc(-c4cnc5ccccc5c4)ccc3ncc21 [DACTOLISIB] as the molecule, how does the IC50 [1] read?
A: Its IC50 is 0.53 µM.

Q: And the IC50 [2]?
A: The IC50 was 0.29 µM.

Q: And the IC50 [3]?
A: The IC50 was 0.79 µM.

Q: And the IC50 [4]?
A: Its IC50 is 1.31 µM.

— ChEMBL document CHEMBL4825737, “Design, synthesis, and biological evaluation of novel 6-(pyridin-3-yl) quinazolin-4(3H)-one derivatives as potential anticancer agents via PI3K inhibition” (Bioorg Med Chem, 2021)
